{"source": "paper PMC5707466", "about": "(Chemical Science, 2015)", "key": {"[1]": {"assay": "Theoretical effective diffusion through microporous membrane", "conditions": "200 nm membrane pore radius", "procedure,_shortened": "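This is a calculation, not a measurement: Deff/D0 through the membrane was computed with the Renkin equation from hydrodynamic radius (RH) and pore radius (RP), with a membrane pore diameter of 0.4 μm. Theoretical effective diffusion times assumed continuous stirring of the chambers.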"}, "[2]": {"assay": "SPR calibration with sucrose solutions", "type": "physicochemical", "conditions": "absence of the microporous membrane; calibration slope", "procedure,_shortened": "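The SPR instrument was calibrated without the microporous membrane by successive injections of sucrose solutions with refractive indices from 1.33772 to 1.35589. Sensitivity is the response per refractive index unit (nm/RIU).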"}, "[3]": {"assay": "SPR monitoring of sucrose diffusion/equilibration in dialysis chamber", "type": "physicochemical", "conditions": "for t eff unstirred (experimental): passive mixing, fit of SPR data with eqn (2); for experimental effective diffusion time: unstirred", "procedure,_shortened": "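The dialysis chamber was a PDMS spacer (150 μm–1.0 mm) on the gold prism, filled with PBS and topped by a 0.4 μm-pore membrane. The sensor carried a 3-MPA-LHDLHD-OH monolayer. Sucrose was injected into the reservoir, and the SPR response was followed in the sensing chamber. Neither chamber was stirred, so mixing was by diffusion only. Effective diffusion time was fitted with c = ceq(1 – e^(–t/teff)).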"}, "[4]": {"biological_target": "T1, CD36 (Homo sapiens, UniProt P16671)", "T1 sequence (P16671 whole entry)": "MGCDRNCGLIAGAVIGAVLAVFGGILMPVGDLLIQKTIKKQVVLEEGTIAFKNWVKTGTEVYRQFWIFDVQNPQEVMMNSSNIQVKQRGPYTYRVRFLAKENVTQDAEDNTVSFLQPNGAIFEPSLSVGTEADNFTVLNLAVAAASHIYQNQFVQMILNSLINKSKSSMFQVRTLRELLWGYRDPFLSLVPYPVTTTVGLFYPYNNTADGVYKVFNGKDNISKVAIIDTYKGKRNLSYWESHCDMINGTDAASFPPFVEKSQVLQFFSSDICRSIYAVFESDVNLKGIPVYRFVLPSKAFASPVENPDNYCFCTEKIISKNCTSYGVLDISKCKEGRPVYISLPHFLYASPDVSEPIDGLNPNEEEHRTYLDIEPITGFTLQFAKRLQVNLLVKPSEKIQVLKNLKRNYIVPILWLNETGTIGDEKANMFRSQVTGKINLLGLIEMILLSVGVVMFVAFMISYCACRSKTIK", "assay": "CD36 SPR biosensor with dialysis chamber", "type": "binding", "conditions": "for SPR signal change: 10 μM peptide, buffer (PBS), CD36 sensor", "procedure,_shortened": "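Hexahistidine-tagged CD36 was captured by Cu2+ chelation on a 3-MPA-LHDLHD-OH monolayer. The monolayer was self-assembled overnight, then NTA-coupled via EDC/NHS. A PDMS spacer was filled with PBS and capped with a 0.4 μm-pore membrane. Peptide in PBS, untreated serum or whole blood was injected into the reservoir for 90 min per concentration. Triplicates ran in separate sensing chambers, with blank serum/blood in the reference channel and background subtracted.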"}, "[5]": {"biological_target": "T1, CD36", "assay": "CD36 SPR biosensor without dialysis chamber", "type": "binding", "conditions": "matrix not stated"}, "[6]": {"biological_target": "T1, CD36", "conditions": "saline solution (stated for DBG178); CD36 SPR biosensor; cited from earlier work"}, "[7]": {"conditions": "with microporous membrane"}, "[8]": {"biological_target": "hexahistidine-tagged type B scavenger receptor CD36 (cluster of differentiation 36) (UniProt P16671)", "sequence (P16671 whole entry)": "as above", "assay": "SPR"}, "[9]": {"biological_target": "hexahistidine-tagged type B scavenger receptor CD36 (cluster of differentiation 36) (UniProt P16671)", "assay": "SPR", "remark": "listed apart in the source"}, "[10]": {"biological_target": "hexahistidine-tagged type B scavenger receptor CD36 (cluster of differentiation 36) (UniProt P16671)", "assay": "SPR", "remark": "listed apart in the source"}}, "note": "Like-named read-outs stand apart in the source and are kept apart here. Where no end group is shown, it is not given here. [ ]: non-standard residue; d: D form. AzaTyr = not defined here", "data": [{"molecule": "OC[C@H]1O[C@@](CO)(O[C@H]2O[C@H](CO)[C@@H](O)[C@H](O)[C@H]2O)[C@@H](O)[C@@H]1O", "note": "[Sucrose, sucrose]", "values": [{"measurement": "RH/RP", "setting": "[1]", "value": 0.00235}, {"measurement": "SPR sensitivity without microporous membrane", "setting": "[2]", "value": 2221, "unit": "nm/RIU"}, {"measurement": "t eff unstirred (experimental)", "setting": "[3]; spacer 0.15 mm", "value": 5529, "unit": "s"}, {"measurement": "t eff unstirred (experimental)", "setting": "[3]; spacer 0.30 mm", "value": 9892, "unit": "s"}, {"measurement": "t eff unstirred (experimental)", "setting": "[3]; spacer 0.60 mm", "value": "26 590 s"}, {"measurement": "experimental effective diffusion time", "setting": "[3]; spacer 1 mm (1000 μm), b26 prints unit as hours", "value": 15.5, "unit": "h"}, {"measurement": "t eff unstirred (experimental)", "setting": "[3]; spacer 1.00 mm", "value": "55 687 s"}, {"measurement": "experimental effective diffusion time", "setting": "[3]; spacer 150 μm", "value": 1.5, "unit": "h"}, {"measurement": "increase in equilibration time of the sensing chamber in absence of mixing", "setting": "[3]; spacer 150 μm, unstirred experimental vs stirred theoretical", "value": 300, "unit": "fold"}]}, {"molecule": "His-D-Trp-Ala-AzaTyr-D-Phe-Lys-NH2 [DBG178]", "values": [{"measurement": "SPR response", "setting": "[4]; 7.5 μM, human serum, dialysis chamber, 90 min, reference-subtracted, triplicate", "value": "0.49 ± 0.02", "unit": "nm"}, {"measurement": "SPR signal change", "setting": "[4]; dialysis chamber", "value": "0.28 ± 0.11", "unit": "nm"}, {"measurement": "concentrations that could not be detected", "setting": "[4]; dialysis chamber, saline/PBS, 90 min per concentration", "value": "below 5 μM"}, {"measurement": "difference in SPR response with vs without dialysis chamber", "setting": "[4]; highest concentration", "value": 12, "unit": "%"}, {"measurement": "SPR response with the microdialysis chamber", "setting": "[4]; highest concentration, matrix not stated", "value": 0.78, "unit": "nm"}, {"measurement": "calibration curve signal in human serum (in words)", "setting": "[4]; human serum vs PBS, same concentration range, Fig. 3", "value": "increased in signal compared to PBS"}, {"measurement": "SPR response at nanomolar concentrations", "setting": "[4]; nanomolar range, dialysis chamber", "value": "below the detection limit of the SPR sensor"}, {"measurement": "analysis time sufficient to reach equilibrium of the SPR sensor", "setting": "[4]; whole blood, dialysis chamber, Fig. SI4", "value": 90, "unit": "min"}, {"measurement": "SPR response in whole blood (in words)", "setting": "[4]; whole human blood, 5, 7.5 and 10 μM, vs human serum, Fig. 3", "value": "in great agreement with human serum"}, {"measurement": "SPR response without the dialysis chamber", "setting": "[5]; 8.75 μM, no dialysis chamber", "value": "0.71 ± 0.10", "unit": "nm"}, {"measurement": "SPR response without the microporous membrane", "setting": "[5]; highest concentration", "value": 0.89, "unit": "nm"}, {"measurement": "Kd", "setting": "[6]", "value": 5, "unit": "µM"}]}, {"molecule": "BSA: bovine serum albumin (BSA) (MW = 66.4 kDa)", "values": [{"measurement": "diffusion time required to observe a significant SPR response / large shift", "setting": "[7]", "value": "~8", "unit": "h"}]}, {"molecule": "His-D-Trp-AzaLeu-Trp-D-Phe-Ala-NH2 [CP-2B(i), reference compound]", "values": [{"measurement": "SPR signal change", "setting": "[4]; dialysis chamber", "value": "–0.073 ± 0.030 nm"}, {"measurement": "Kd", "setting": "[6]", "value": 31, "unit": "µM"}]}, {"molecule": "H[dW]A[AzaTyr][dF]K-NH2 (reading uncertain; also: printed as His-D-Trp-Ala-AzaTyr-D-Phe-Lys-NH2)", "note": "[DBG178 (His-D-Trp-Ala-AzaTyr-D-Phe-Lys-NH2)]", "values": [{"measurement": "Kd", "setting": "[8]", "value": 17, "unit": "µM"}, {"measurement": "SPR response at 7.5 uM", "setting": "[8]", "value": 0.49, "unit": "nm"}, {"measurement": "SPR response at 8.75 uM", "setting": "[8]", "value": 0.71, "unit": "nm"}, {"measurement": "SPR response at the highest concentration", "setting": "[8]", "value": 0.89, "unit": "nm"}, {"measurement": "SPR signal change at 10 uM", "setting": "[8]", "value": 0.28, "unit": "nm"}, {"measurement": "SPR response at the highest concentration", "setting": "[9]", "value": 0.78, "unit": "nm"}, {"measurement": "SPR response at 7.5 uM", "setting": "[10]", "value": 0.46, "unit": "nm"}]}]}
